Activity calls are given as the source filed them. No cut-off for these calls is given here.
Tests used:
Mus musculus = assay: Anticonvulsant activity in C57BL6J mouse assessed as prevention of shock-induced tonic-clonic seizures at 3 mg/kg, po after 30 mins; format: functional; settings: for ED50: 0.5 h
Method in brief: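 Male C57BL6J mice, 14 weeks old. Dosed 3 mg/kg by gavage in 5% EtOH + 10% Tween 80 + 85% water, sonicated, 2 mL/kg. Maximal electroshock via auricular electrodes 30 min post-dose: 100 Hz, 0.7 ms pulse width, 0.5 s duration, 18 mA. Read-out was protection from tonic–clonic seizures; n = 10.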

[1] = target: T1, Sodium channel protein type 9 subunit alpha (Homo sapiens, UniProt Q15858); assay: Inhibition of human Nav1.7 sodium channel expressed in HEK293 cells by FRET assay; format: cell-based
Method in brief: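 HEK-293 cells stably expressing hNav1.7 were used in a functional membrane-potential assay. Channel block was read as FRET between two membrane-associated dyes; the value is reported as IC50.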
Target sequence in this assay (Q15858 whole entry): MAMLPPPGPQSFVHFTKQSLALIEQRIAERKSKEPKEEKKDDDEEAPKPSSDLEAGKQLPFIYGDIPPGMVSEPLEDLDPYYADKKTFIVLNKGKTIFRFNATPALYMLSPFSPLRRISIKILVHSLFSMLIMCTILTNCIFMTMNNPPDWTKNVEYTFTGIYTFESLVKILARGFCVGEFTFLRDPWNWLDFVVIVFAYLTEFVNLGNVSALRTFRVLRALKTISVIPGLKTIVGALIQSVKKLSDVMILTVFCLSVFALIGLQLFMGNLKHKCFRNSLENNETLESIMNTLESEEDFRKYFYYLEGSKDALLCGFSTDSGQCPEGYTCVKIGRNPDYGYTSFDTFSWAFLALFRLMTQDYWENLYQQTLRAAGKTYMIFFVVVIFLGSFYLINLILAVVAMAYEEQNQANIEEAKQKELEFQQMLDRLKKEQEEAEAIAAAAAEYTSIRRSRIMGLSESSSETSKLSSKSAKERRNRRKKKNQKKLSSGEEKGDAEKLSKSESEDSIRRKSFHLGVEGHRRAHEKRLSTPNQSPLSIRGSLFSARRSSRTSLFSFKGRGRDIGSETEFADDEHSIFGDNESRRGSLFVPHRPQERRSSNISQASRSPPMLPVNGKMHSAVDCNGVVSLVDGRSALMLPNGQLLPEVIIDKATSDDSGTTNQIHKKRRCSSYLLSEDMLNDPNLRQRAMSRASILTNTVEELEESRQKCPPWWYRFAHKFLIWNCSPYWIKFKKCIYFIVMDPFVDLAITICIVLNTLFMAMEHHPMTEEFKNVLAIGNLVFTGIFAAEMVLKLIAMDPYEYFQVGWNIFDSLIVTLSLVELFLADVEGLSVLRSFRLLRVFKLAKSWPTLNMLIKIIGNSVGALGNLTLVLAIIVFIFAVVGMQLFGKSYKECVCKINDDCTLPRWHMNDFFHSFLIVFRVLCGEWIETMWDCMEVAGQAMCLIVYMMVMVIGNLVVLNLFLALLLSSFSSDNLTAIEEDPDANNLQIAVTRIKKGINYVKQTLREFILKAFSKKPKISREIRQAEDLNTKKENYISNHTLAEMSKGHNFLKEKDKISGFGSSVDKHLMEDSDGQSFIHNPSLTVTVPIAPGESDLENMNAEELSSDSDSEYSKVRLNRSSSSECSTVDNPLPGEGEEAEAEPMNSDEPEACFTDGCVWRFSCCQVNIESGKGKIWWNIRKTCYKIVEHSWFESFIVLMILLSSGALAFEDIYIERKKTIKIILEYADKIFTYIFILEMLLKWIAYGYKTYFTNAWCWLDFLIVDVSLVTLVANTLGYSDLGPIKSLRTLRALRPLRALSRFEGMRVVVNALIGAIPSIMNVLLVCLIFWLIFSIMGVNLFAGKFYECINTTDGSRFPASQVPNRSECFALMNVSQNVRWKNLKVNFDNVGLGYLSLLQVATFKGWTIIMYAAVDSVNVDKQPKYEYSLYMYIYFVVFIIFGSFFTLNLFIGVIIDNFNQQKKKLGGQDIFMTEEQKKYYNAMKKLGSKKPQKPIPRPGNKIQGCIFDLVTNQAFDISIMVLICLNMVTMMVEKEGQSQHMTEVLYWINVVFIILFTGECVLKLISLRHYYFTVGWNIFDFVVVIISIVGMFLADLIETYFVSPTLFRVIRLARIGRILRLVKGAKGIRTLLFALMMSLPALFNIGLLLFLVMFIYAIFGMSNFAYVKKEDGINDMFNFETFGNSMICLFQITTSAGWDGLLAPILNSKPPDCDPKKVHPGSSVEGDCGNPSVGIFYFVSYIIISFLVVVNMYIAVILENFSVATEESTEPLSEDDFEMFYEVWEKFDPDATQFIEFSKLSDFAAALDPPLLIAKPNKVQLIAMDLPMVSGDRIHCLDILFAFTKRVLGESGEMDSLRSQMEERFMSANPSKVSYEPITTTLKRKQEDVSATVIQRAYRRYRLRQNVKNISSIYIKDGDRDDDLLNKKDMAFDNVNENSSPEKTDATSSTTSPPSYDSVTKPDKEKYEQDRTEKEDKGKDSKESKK

[2] = test system: hERG (Potassium voltage-gated channel subfamily H member 2, Homo sapiens); assay: Displacement of [35S]MK-0499 from human hERG potassium channel at 10 uM
[3] = test system: hERG (Potassium voltage-gated channel subfamily H member 2, Homo sapiens); assay: Displacement of [35S]MK-0499 from human hERG potassium channel at 1 uM
[4] = Oral bioavailability in Sprague-Dawley rat at 3.0 mg/kg; format: ADME, organism-based; settings: in vivo
Method in brief: (§1)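 Fasted male Sprague–Dawley rats (n = 3 per route) received 1.0 mg/kg iv through a femoral vein cannula or 3.0 mg/kg po by gavage. Compound was formulated at 1.5 mg/mL in PEG300/water or DMSO/PEG300/water. Serial blood sampled at 5 min (iv only), 15 and 30 min, and 1, 2, 4, 6, 8 h. Plasma was acetonitrile-precipitated and measured by LC–MS/MS.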

[5] = Clearance in Sprague-Dawley rat at 1.0 mg/kg, iv; format: ADME, organism-based; parameters: dose 1 mg/kg, route intravenous; settings: in vivo; method in brief: as §1
[6] = Half life in Sprague-Dawley rat at 1.0 mg/kg, iv; format: ADME, organism-based; parameters: dose 1 mg/kg, route intravenous; settings: in vivo; method in brief: as §1
[7] = Cmax in Sprague-Dawley rat at 3.0 mg/kg, po; settings: in vivo
[8] = target: T1, Sodium channel protein type 9 subunit alpha; assay: Inhibition of human Nav1.7 sodium channel expressed in HEK293 cells at a membrane potential of -70 mV by whole cell voltage clamp technique; format: cell-based
Method in brief: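 Whole-cell voltage clamp on HEK-293 cells stably expressing hNav1.7. Peak current evoked by 20 ms depolarizations from −70 mV. Bath: 40 mM NaCl, 120 mM NMDG–Cl, 1 mM KCl, 2.7 mM CaCl2, 0.5 mM MgCl2, 10 mM NMDG–Hepes, pH 7.4. Pipette: Cs–methanesulfonate/CsCl/CsF/BAPTA-based, pH 7.4. Junction potentials (<4 mV) were not corrected.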
Target sequence in this assay (Q15858 whole entry): as above

[9] = target: T1, Sodium channel protein type 9 subunit alpha; settings: HEK293, 1 uM
Target sequence in this assay (Q15858 whole entry, looked up): as the sequence (Q15858 whole entry) above

[10] = target: T1, Sodium channel protein type 9 subunit alpha; settings: HEK293
Target sequence in this assay (Q15858 whole entry, looked up): as the sequence (Q15858 whole entry) above

| SMILES | IC50 [1] [nM] | inhibition [2] [%] | inhibition [3] [%] | further results |
| --- | --- | --- | --- | --- |
| Nc1nnc(-c2cccc(Cl)c2Cl)c(N)n1 [LAMOTRIGINE] |  |  |  | ED50 (Mus musculus): 2.2 mg/kg |
| CC(C)N1C(=O)[C@H](NC(=O)[C@@H](Cc2ccc(F)cc2)NC(=O)OC(C)(C)C)CN(CC2CC2)c2ccccc21 | 196 |  |  |  |
| CN1C(=O)[C@H](NC(=O)[C@@H](Cc2ccccc2F)NC(=O)OC(C)(C)C)CNc2ccccc21 | 409 | 25 | 0 |  |
| CC(C)(C)OC(=O)N[C@H](Cc1ccccc1C(F)(F)F)C(=O)N[C@@H]1CN(CC2CC2)c2ccccc2N(CC(F)(F)F)C1=O | 131 | 11 |  | bioavailability [4]: 10%; clearance [5]: 51 mL/min/kg; half-life [6]: 144 min; Cmax [7]: 60 nM |
| NC(=O)N1c2ccccc2C=Cc2ccccc21 [CARBAMAZEPINE] |  |  |  | ED50 (Mus musculus): 3.4 mg/kg |
| CC(C)N1C(=O)[C@H](NC(=O)[C@@H](Cc2ccccc2F)NC(=O)OC(C)(C)C)CN(CC2CC2)c2ccccc21 (stereo in doubt; 14) [listing 1 of 2 here] |  | 33 | 7 |  |
| CC(C)(C)OC(=O)N[C@H](Cc1cccc(F)c1)C(=O)N[C@@H]1CN(CC2CC2)c2ccccc2N(CC(F)(F)F)C1=O | 142 | 17 |  |  |
| CC(C)(C)OC(=O)N[C@H](Cc1cc(C(F)(F)F)ccc1C(F)(F)F)C(=O)N[C@@H]1CN(CC2CC2)c2ccccc2N(CC(F)(F)F)C1=O | 120 | 6 |  |  |
| CC(C)(C)OC(=O)N[C@H](Cc1ccc(F)cc1)C(=O)N[C@@H]1CN(CC2CC2)c2ccccc2N(CC(F)(F)F)C1=O | 219 |  |  |  |
| CC(C)N1C(=O)[C@H](NC(=O)[C@@H](Cc2ccccc2F)NC(=O)OC(C)(C)C)CN(CC2CC2)c2ccccc21 (stereo in doubt; 14) [listing 2 of 2 here] |  |  |  | IC50 ([1]; hek293): 102 nM |
| CC(C)N1C(=O)[C@H](NC(=O)[C@@H](Cc2ccccc2F)NC(=O)OC(C)(C)C)CN(CC2CC2)c2ccccc21 (stereo in doubt; 22) [listing 1 of 2 here] |  | 32 |  |  |
| CN1C[C@@H](NC(=O)[C@@H](Cc2ccccc2F)NC(=O)OC(C)(C)C)C(=O)N(C)c2ccccc21 | 142 | 7 | 0 |  |
| CC(C)N1C(=O)[C@H](NC(=O)[C@@H](Cc2ccccc2F)NC(=O)OC(C)(C)C)CN(CC2CC2)c2ccccc21 (stereo in doubt; 22) [listing 2 of 2 here] | 102 |  |  |  |
| CN1C(=O)[C@H](NC(=O)[C@@H](Cc2ccccc2F)NC(=O)OC(C)(C)C)CN(CC2CCCCC2)c2ccccc21 | 188 | 43 | 17 |  |
| CC(C)N1C(=O)[C@H](NC(=O)[C@@H](Cc2ccccc2C(F)(F)F)NC(=O)OC(C)(C)C)CN(CC2CC2)c2ccccc21 | 149 |  |  | bioavailability [4]: 9%; clearance [5]: 23 mL/min/kg; half-life [6]: 150 min; Cmax [7]: 150 nM |

Further compounds by falling IC50 [1], results first:

| IC50 [1] [nM] | SMILES | inhibition [2] [%] | inhibition [3] [%] | further results |
| --- | --- | --- | --- | --- |
| 101 | CC(C)(C)OC(=O)N[C@H](Cc1ccccc1F)C(=O)N[C@@H]1CN(CC2CC2)c2ccccc2N(CC(F)(F)F)C1=O | 20 | 7 |  |
| 97 | CC(C)N1C(=O)[C@H](NC(=O)[C@@H](Cc2c(F)cccc2F)NC(=O)OC(C)(C)C)CN(CC2CC2)c2ccccc21 | 25 |  |  |
| 96 | CC(C)N1C(=O)[C@H](NC(=O)[C@@H](Cc2cccc(F)c2)NC(=O)OC(C)(C)C)CN(CC2CC2)c2ccccc21 | 17 |  |  |
| 81 | CN1C(=O)[C@H](NC(=O)[C@@H](Cc2ccccc2F)NC(=O)OC(C)(C)C)CN(CC2CCC2)c2ccccc21 | 65 | 20 |  |
| 75 | CC(C)N1C(=O)[C@H](NC(=O)[C@@H](Cc2ccccc2OC(F)(F)F)NC(=O)OC(C)(C)C)CN(CC2CC2)c2ccccc21 | 35 |  | bioavailability [4]: 4%; clearance [5]: 30 mL/min/kg; half-life [6]: 144 min; Cmax [7]: 40 nM |
| 73 | CC(C)(C)OC(=O)N[C@H](Cc1ccccc1OC(F)(F)F)C(=O)N[C@@H]1CN(CC2CC2)c2ccccc2N(CC(F)(F)F)C1=O |  |  |  |
| 52 | CC(C)N1C(=O)[C@H](NC(=O)[C@@H](Cc2ccccc2)NC(=O)OC(C)(C)C)CN(CC2CC2)c2ccccc21 | 42 |  |  |
| 49 | CN1C(=O)[C@H](NC(=O)[C@@H](Cc2ccccc2F)NC(=O)OC(C)(C)C)CN(CC2CC2)c2ccccc21 |  |  |  |
| 47 | CN1C(=O)[C@H](NC(=O)[C@@H](Cc2ccccc2F)NC(=O)OC(C)(C)C)CN(CC(F)(F)F)c2ccccc21 | 62 | 36 |  |
| 30 | CC(C)(C)OC(=O)N[C@H](Cc1ccccc1)C(=O)N[C@@H]1CN(CC2CC2)c2ccccc2N(CC(F)(F)F)C1=O |  |  | bioavailability [4]: 5%; clearance [5]: 48 mL/min/kg; half-life [6]: 186 min; Activity (Mus musculus): Active; IC50 [8]: 1.54 nM; Ki [8]: 0.63 nM; inhibition [9]: < 10%; Kr [10]: > 5 µM; Cmax [7]: 30 nM |
| 25 | CN1C(=O)[C@H](NC(=O)[C@@H](Cc2ccccc2F)NC(=O)OC(C)(C)C)CN(Cc2ccccc2)c2ccccc21 | 84 | 14 |  |

Reference: ChEMBL document CHEMBL1141526, “3-Amino-1,5-benzodiazepinones: potent, state-dependent sodium channel blockers with anti-epileptic activity” (Bioorg Med Chem Lett, 2008)
